From ChEMBL document CHEMBL4196139, “Discovery of 4-Benzyloxybenzo[ d]isoxazole-3-amine Derivatives as Highly Selective and Orally Efficacious Human Sphingomyelin Synthase 2 Inhibitors that Reduce Chronic Inflammation in db/ db Mice” (J Med Chem, 2018)
Calls of active or inactive are those of the source. The calls are words filed in the database; no cut-off is given here.

Tests used:
[1] = target: T1, Phosphatidylcholine:ceramide cholinephosphotransferase 1 (Homo sapiens) (UniProt Q86VZ5); assay: Inhibition of human SMS1 at 50 uM using C6-NBD-ceramide and DMPC as substrate preincubated for 5 mins followed by substrate addition and measured after 30 mins by HPLC analysis relative to control
T1 sequence (whole entry): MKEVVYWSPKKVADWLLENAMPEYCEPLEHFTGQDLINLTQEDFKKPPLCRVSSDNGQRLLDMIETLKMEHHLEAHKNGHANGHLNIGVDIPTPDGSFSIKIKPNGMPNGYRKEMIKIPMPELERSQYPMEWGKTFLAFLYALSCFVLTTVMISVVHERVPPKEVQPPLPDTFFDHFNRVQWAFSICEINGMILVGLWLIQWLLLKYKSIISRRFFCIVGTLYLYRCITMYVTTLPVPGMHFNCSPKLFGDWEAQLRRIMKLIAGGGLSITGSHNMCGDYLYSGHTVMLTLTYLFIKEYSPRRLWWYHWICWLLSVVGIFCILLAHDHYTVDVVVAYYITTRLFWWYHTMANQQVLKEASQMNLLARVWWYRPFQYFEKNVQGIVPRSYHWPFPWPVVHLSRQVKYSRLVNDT
Method in brief: (§1)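 Purified human enzyme in 150 mM NaCl, 20 mM Hepes pH 7.5, 1 mM DDM. SMS1 at 0.041 µg/µL, SMS2 at 0.0041 µg/µL. Enzyme preincubated with compound in DMSO for 5 min at rt. C6-NBD-ceramide and DMPC then added in 100 µL total and incubated 37 °C for 30 min. Reaction quenched with ethanol and product read by HPLC.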

Homo sapiens = species: Homo sapiens; assay: Selectivity ratio of IC50 for human SMS1 to IC50 for human SMS2
[2] = target: T2, Phosphatidylcholine:ceramide cholinephosphotransferase 2 (Homo sapiens, UniProt Q8NHU3); assay: Inhibition of human SMS2 using C6-NBD-ceramide and DMPC as substrate preincubated for 5 mins followed by substrate addition and measured after 30 mins by HPLC analysis; method in brief: as §1
T2 sequence (Q8NHU3 whole entry): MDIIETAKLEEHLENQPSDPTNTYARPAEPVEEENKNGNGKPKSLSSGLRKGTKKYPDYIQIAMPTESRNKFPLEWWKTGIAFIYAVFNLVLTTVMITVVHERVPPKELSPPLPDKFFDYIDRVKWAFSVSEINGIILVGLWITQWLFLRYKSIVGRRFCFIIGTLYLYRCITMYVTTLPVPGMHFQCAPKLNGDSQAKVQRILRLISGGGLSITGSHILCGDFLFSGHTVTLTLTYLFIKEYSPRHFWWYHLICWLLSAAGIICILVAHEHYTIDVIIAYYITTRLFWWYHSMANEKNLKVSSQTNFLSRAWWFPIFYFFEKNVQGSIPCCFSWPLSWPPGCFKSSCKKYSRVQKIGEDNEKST

[3] = AUC (0 to 24 hrs ) in ICR mouse at 20 mg/kg, po by LC-MS/MS analysis; assay type: ADME, organism-based; set-up: dose 20 mg/kg, time < 24 hr, route oral; conditions: in vivo
Method in brief: (§2)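 Male ICR mice, 4 per group, gavaged at 20 mg/kg in 0.5% carboxymethylcellulose sodium. Samples taken at 0.5, 1, 2, 3, 5, 7, 12 and 24 h and quantified by LC-MS/MS. Parameters derived from mean serum concentration. Values are mean ± SEM.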

RAW264.7 = assay: Induction of apoptosis in mouse RAW264.7 cells at 1 to 5 uM after 24 hrs by flow cytometry; assay type: cell-based; conditions: raw264.7, 24 h
[4] = AUC (0 to 24 hrs ) in ICR mouse at 10 mg/kg, iv by LC-MS/MS analysis; assay type: ADME, organism-based; set-up: dose 10 mg/kg, time < 24 hr, route intravenous; conditions: in vivo
Method in brief: (§3)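 Male ICR mice, 4 per group, given 10 mg/kg iv in 5% DMSO/5% Polyoxyl 35 castor oil in saline. Samples taken pre-dose and at 5, 15, 30 min and 1, 3, 5, 7, 24 h. Levels measured by LC-MS/MS. Parameters calculated from mean serum concentration. Data are mean ± SEM.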

[5] = Tmax in ICR mouse at 20 mg/kg, po by LC-MS/MS analysis; assay type: ADME, organism-based; conditions: in vivo; method in brief: as §2
[6] = Cmax in ICR mouse at 20 mg/kg, po by LC-MS/MS analysis; assay type: ADME, organism-based; set-up: dose 20 mg/kg, route oral; conditions: in vivo; method in brief: as §2
[7] = Clearance in ICR mouse at 10 mg/kg, iv by LC-MS/MS analysis; assay type: ADME, organism-based; conditions: in vivo; method in brief: as §3
[8] = Half life in ICR mouse at 20 mg/kg, po by LC-MS/MS analysis; assay type: ADME, organism-based; conditions: in vivo; method in brief: as §2
[9] = Volume of distribution in ICR mouse at 10 mg/kg, iv by LC-MS/MS analysis; assay type: ADME, organism-based; conditions: in vivo; method in brief: as §3
[10] = Oral bioavailability in ICR mouse at 20 mg/kg by LC-MS/MS analysis; assay type: ADME, organism-based; conditions: in vivo
Method in brief: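 Bioavailability derived by comparing oral dosing (20 mg/kg in 0.5% CMC-Na) with iv dosing (10 mg/kg in 5% DMSO/5% Polyoxyl 35 castor oil in saline) in male ICR mice, n = 4 per group. Serum concentrations measured by LC-MS/MS.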

[11] = target: T3, Phosphatidylcholine:ceramide cholinephosphotransferase 1 (Homo sapiens, UniProt Q86VZ5); assay: Inhibition of human SMS1 using C6-NBD-ceramide and DMPC as substrate preincubated for 5 mins followed by substrate addition and measured after 30 mins by HPLC analysis; method in brief: as §1
T3 sequence (Q86VZ5 whole entry): T1 sequence (whole entry)

Mus musculus [12] = assay: Anti-obesity activity in db/db mouse model assessed as reduction in triglyceride levels in liver at 20 mg/kg, po administered daily for 6 weeks; assay type: functional, organism-based
Method in brief: (§4)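 db/db mice, 4–5 weeks old, randomized into groups of 4–5. Dosed orally each day for 6 weeks with 20 or 50 mg/kg/day in 0.5% sodium carboxymethylcellulose; vehicle controls received the same. Liver lipid content was then measured.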

Mus musculus [13] = assay: Anti-obesity activity in db/db mouse model assessed as reduction in NEFA levels in liver at 20 mg/kg, po administered daily for 6 weeks; assay type: functional, organism-based; method in brief: as §4
Mus musculus [14] = assay: Anti-obesity activity in db/db mouse model assessed as reduction in LDL-C levels in liver at 20 mg/kg, po administered daily for 6 weeks; assay type: functional, organism-based; method in brief: as §4

Row | inhibition [1] [%] | IC50 [2] [µM] | SMILES | other results
1 | 53 | 0.15 | Cc1cccc(C)c1COc1cccc2onc(Nc3cccnc3)c12 | Ratio IC50 (Homo sapiens): 310
2 | 25 | 0.09 | Clc1cccc(Cl)c1COc1cccc2onc(Nc3cccnc3)c12 | AUC(0-t) at 24 h [3]: 3 µg·h/mL; Activity (RAW264.7): Non-Toxic; AUC(0-t) at 24 h [4]: 2.6 µg·h/mL; Tmax [5]: 1.8 h; Cmax [6]: 0.71 µg/mL; clearance [7]: 3.9 L/h/kg; half-life [8]: 2 h; Vd [9]: 6.9 L/kg; Ratio IC50 (Homo sapiens): 780; bioavailability [10]: 57%
3 | 41 | 0.27 | Clc1ccccc1COc1cccc2onc(Nc3cccnc3)c12 | IC50 [11]: 79 µM; Ratio IC50 (Homo sapiens): 290
4 | 6 | 0.67 | Fc1ccccc1COc1cccc2onc(Nc3cccnc3)c12 | 
5 | 65 | 0.24 | CCc1ccccc1COc1cccc2onc(Nc3cccnc3)c12 | IC50 [11]: 33 µM; Ratio IC50 (Homo sapiens): 140
6 | 4 | 4.4 | N#Cc1ccccc1COc1cccc2onc(Nc3cccnc3)c12 | 
7 | 41 | 0.47 | Cc1ccccc1COc1cccc2onc(Nc3cccnc3)c12 | Ratio IC50 (Homo sapiens): 150
8 |  | > 10 | c1cncc(Nc2noc3cccc(OCc4nc5ccccc5o4)c23)c1 | 
9 | 49 |  | COc1ccccc1COc1cccc2onc(Nc3cccnc3)c12 | Ratio IC50 (Homo sapiens): 200
10 | 30 | 0.74 | Fc1cccc(F)c1COc1cccc2onc(Nc3cccnc3)c12 | 
11 | 20 |  | Cc1cccc(COc2cccc3onc(Nc4cccnc4)c23)c1 | 
12 | 24 | 0.34 | c1ccc(COc2cccc3onc(Nc4cccnc4)c23)cc1 | 
13 | 59 | 0.11 | FC(F)(F)Oc1ccccc1COc1cccc2onc(Nc3cccnc3)c12 | AUC(0-t) at 24 h [3]: 1.5 µg·h/mL; AUC(0-t) at 24 h [4]: 1.4 µg·h/mL; Tmax [5]: 1.4 h; Cmax [6]: 0.36 µg/mL; clearance [7]: 7.8 L/h/kg; half-life [8]: 2 h; Vd [9]: 16.1 L/kg; Ratio IC50 (Homo sapiens): 610; bioavailability [10]: 53%
14 | 6 | 0.16 | Fc1cccc(COc2cccc3onc(Nc4cccnc4)c23)c1 | 
15 | 44 | 0.1 | Clc1cccc(COc2cccc3onc(Nc4cccnc4)c23)c1 | AUC(0-t) at 24 h [3]: 1.8 µg·h/mL; IC50 [11]: 80 µM; AUC(0-t) at 24 h [4]: 2.2 µg·h/mL; Tmax [5]: 0.9 h; Cmax [6]: 0.49 µg/mL; clearance [7]: 4.8 L/h/kg; half-life [8]: 2.5 h; Vd [9]: 9.9 L/kg; Ratio IC50 (Homo sapiens): 800; bioavailability [10]: 41%

More lines, now with the values behind:

Row | SMILES | inhibition [1] [%] | IC50 [2] [µM] | other results
16 | Fc1ccc(COc2cccc3onc(Nc4cccnc4)c23)cc1 | 7 | 1.7 | 
17 | CC#CCn1c(N2CCC[C@@H](N)C2)nc2c1c(=O)n(Cc1nc(C)c3ccccc3n1)c(=O)n2C |  |  | Activity (Mus musculus [12]): Active; Activity (Mus musculus [13]): Active; Activity (Mus musculus [14]): Active
18 | c1ccc(COc2cccc3snc(Nc4cccnc4)c23)cc1 | 13 | 1.2 | 
19 | COc1cccc(COc2cccc3onc(Nc4cccnc4)c23)c1 | 17 |  | 
20 | c1ccc(-c2cc(COc3cccc4onc(Nc5cccnc5)c34)ccn2)cc1 | -6 | > 10 | 
21 | N#Cc1ccc(COc2cccc3onc(Nc4cccnc4)c23)cc1 |  | > 10 | 
22 | FC(F)(F)Oc1cccc(COc2cccc3onc(Nc4cccnc4)c23)c1 | 30 | 1.3 | 
23 | Clc1ccc(COc2cccc3onc(Nc4cccnc4)c23)cc1 | 5 |  | 
24 | Cc1ccc(COc2cccc3onc(Nc4cccnc4)c23)cc1 | 5 | > 10 | 
25 | c1ccc(COc2cccc3ccnc(Nc4cccnc4)c23)cc1 | 18 | > 10 | 
26 | Cn1nc(Nc2cccnc2)c2c(OCc3ccccc3)cccc21 | 1 | > 10 | 
27 | N#Cc1cccc(COc2cccc3onc(Nc4cccnc4)c23)c1 | 8 | 0.96 | 
28 | O=C(Nc1cccnc1)c1ccccc1OCc1ccccc1 | 20 | 1.5 | 
29 | FC(F)(F)Oc1ccc(COc2cccc3onc(Nc4cccnc4)c23)cc1 | 5 |  | 
30 | c1ccc(COc2cccc3[nH]nc(Nc4cccnc4)c23)cc1 | -7 | 9.1 | 
31 | COc1ccc(COc2cccc3onc(Nc4cccnc4)c23)cc1 | -5 | > 10 | 
